ChEMBL document CHEMBL4346672, “Antimicrobial and KPC/AmpC inhibitory activity of functionalized benzosiloxaboroles” (Eur J Med Chem, 2019)
In brackets after ≈: the same amount, converted by molar mass. Activity calls are given as the source filed them. The calls are words filed in the database; no cut-off is given here.

What was measured:
Proteus mirabilis [1] = experiment: Antibacterial activity against Proteus mirabilis ATCC 12453 assessed as fold reduction of MIC in presence of efflux pump inhibitor PAbetaN incubated for 18 hrs by broth microdilution method; type: functional
How it was run: (§1)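 MICs determined with and without PAβN at 50 mg/L in Mueller-Hinton broth containing 1 mM MgSO₄. 2-fold serial dilutions per CLSI. Fold change taken from the paired MICs after 35 °C, 18 h.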

Enterococcus faecium [2] = experiment: Antibacterial activity against Enterococcus faecium ATCC 6057 measured after 18 hrs by CLSI broth dilution method; type: functional; details: ATCC 6057, 18 h
How it was run: (§2)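 Broth MIC in Mueller-Hinton II broth following CLSI, compounds dissolved in DMSO. Strains subcultured twice on tryptic soy agar before testing. Growth read after 35 °C, 18 h.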

[3] = test system: Stenotrophomonas maltophilia; experiment: Antibacterial activity against Stenotrophomonas maltophilia ATCC 13637 measured after 18 hrs by CLSI broth dilution method; type: functional; details: ATCC 13637, 18 h; how it was run: as §2
Bacillus subtilis = experiment: Antibacterial activity against Bacillus subtilis ATCC 6633 assessed as diameter of zone inhibition measured after 18 hrs by CLSI disc diffusion method; type: functional
How it was run: (§3)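 Disc diffusion on Mueller-Hinton II agar. Compounds dissolved in DMSO. Strains stored at -80 °C and subcultured twice on tryptic soy agar before testing. Inhibition zones read after 35 °C, 18 h.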

Klebsiella pneumoniae [4] = experiment: Antibacterial activity against Klebsiella pneumoniae ATCC 13883 measured after 18 hrs by CLSI broth dilution method; type: functional; details: ATCC 13883, 18 h; how it was run: as §2
Candida albicans [5] = experiment: Antifungal activity against Candida albicans ATCC 90028 assessed as diameter of zone inhibition incubated for 24 hrs by CLSI disc diffusion method; type: functional
How it was run: (§4)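 Yeast disc diffusion on Mueller-Hinton agar supplemented with 2% glucose and 0.5 mg/L methylene blue. Compounds in DMSO. Yeasts subcultured on Sabouraud dextrose agar before testing. Zones read after 35 °C, 24 h.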

Acinetobacter baumannii [6] = experiment: Antibacterial activity against Acinetobacter baumannii ATCC 19606 assessed as diameter of zone inhibition measured after 18 hrs by CLSI disc diffusion method; type: functional; how it was run: as §3
Klebsiella pneumoniae [7] = experiment: Antibacterial activity against Klebsiella pneumoniae ATCC 13883 assessed as fold reduction of MIC in presence of efflux pump inhibitor PAbetaN incubated for 18 hrs by broth microdilution method; type: functional; how it was run: as §1
Escherichia coli [8] = experiment: Antibacterial activity against Escherichia coli ATCC 25922 assessed as fold reduction of MIC in presence of efflux pump inhibitor PAbetaN incubated for 18 hrs by CLSI broth microdilution method; type: functional; how it was run: as §1
Saccharomyces cerevisiae = experiment: Antifungal activity against Saccharomyces cerevisiae ATCC 9763 assessed as decrease in fungal cell growth at 0.78 to 12.5 mg/L incubated for 24 hrs by CLSI broth dilution method; type: functional; details: ATCC 9763, 24 h
How it was run: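 Yeast strain subcultured on Sabouraud dextrose agar for 24–48 h at 30 °C before testing. Compounds dissolved in DMSO.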

Pichia kudriavzevii = experiment: Antifungal activity against Candida krusei ATCC 6258 assessed as decrease in fungal cell growth at 0.78 to 12.5 mg/L incubated for 24 hrs by CLSI broth dilution method; type: functional; details: ATCC 6258, 24 h
How it was run: (§5)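 Yeast broth dilution in RPMI 1640 with 2% glucose, compounds in DMSO. Yeasts pre-grown on Sabouraud dextrose agar. Growth read after 35 °C, 24 h.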

Enterococcus faecalis = experiment: Antibacterial activity against Enterococcus faecalis ATCC 29212 measured after 18 hrs by CLSI broth dilution method; type: functional; details: ATCC 29212, 18 h; how it was run: as §2
[9] = test system: Meyerozyma guilliermondii; experiment: Antifungal activity against Candida guilliermondii IBA 155 assessed as diameter of zone inhibition incubated for 24 hrs by CLSI disc diffusion method; type: functional; how it was run: as §4
[10] = test system: Bordetella bronchiseptica; experiment: Antibacterial activity against Bordetella bronchiseptica ATCC 4617 assessed as diameter of zone inhibition measured after 18 hrs by CLSI disc diffusion method; type: functional; how it was run: as §3
[11] = test system: Stenotrophomonas maltophilia; experiment: Antibacterial activity against Stenotrophomonas maltophilia ATCC 13637 assessed as fold reduction of MIC in presence of efflux pump inhibitor PAbetaN incubated for 18 hrs by broth microdilution method; type: functional; how it was run: as §1
Candida tropicalis = experiment: Antifungal activity against Candida tropicalis IBA 171 assessed as decrease in fungal cell growth at 0.78 to 12.5 mg/L incubated for 24 hrs by CLSI broth dilution method; type: functional; details: IBA 171, 24 h; how it was run: as §5
Staphylococcus aureus = experiment: Antibacterial activity against Staphylococcus aureus ATCC 6538P measured after 18 hrs by CLSI broth dilution method; type: functional; how it was run: as §2
Candida albicans [12] = experiment: Antifungal activity against Candida albicans ATCC 90028 assessed as decrease in fungal cell growth at 0.78 to 12.5 mg/L incubated for 24 hrs by CLSI broth dilution method; type: functional; details: ATCC 90028, 24 h; how it was run: as §5
Acinetobacter baumannii [13] = experiment: Antibacterial activity against Acinetobacter baumannii ATCC 19606 measured after 18 hrs by CLSI broth dilution method; type: functional; details: ATCC 19606, 18 h; how it was run: as §2
Serratia marcescens = details: ATCC 13880
Pseudomonas aeruginosa [14] = experiment: Antibacterial activity against Pseudomonas aeruginosa ATCC 27853 measured after 18 hrs by CLSI broth dilution method; type: functional; details: ATCC 27853, 18 h; how it was run: as §2
Enterococcus faecium [15] = experiment: Antibacterial activity against Enterococcus faecium ATCC 6057 assessed as diameter of zone inhibition measured after 18 hrs by CLSI disc diffusion method; type: functional; how it was run: as §3
[16] = test system: Bordetella bronchiseptica; experiment: Antibacterial activity against Bordetella bronchiseptica ATCC 4617 measured after 18 hrs by CLSI broth dilution method; type: functional; details: ATCC 4617, 18 h; how it was run: as §2
Proteus mirabilis [17] = experiment: Antibacterial activity against Proteus mirabilis ATCC 12453 assessed as diameter of zone inhibition measured after 18 hrs by CLSI disc diffusion method; type: functional; how it was run: as §3
Candida parapsilosis [18] = experiment: Antifungal activity against Candida parapsilosis ATCC 22019 assessed as decrease in fungal cell growth at 0.78 to 12.5 mg/L incubated for 24 hrs by CLSI broth dilution method; type: functional; details: Lodderomyces parapsilosis, ATCC 22019, 24 h; how it was run: as §5
Candida parapsilosis [19] = experiment: Antifungal activity against Candida parapsilosis ATCC 22019 assessed as diameter of zone inhibition incubated for 24 hrs by CLSI disc diffusion method; type: functional; how it was run: as §4
Proteus mirabilis [20] = experiment: Antibacterial activity against Proteus mirabilis ATCC 12453 measured after 18 hrs by CLSI broth dilution method; type: functional; details: ATCC 12453, 18 h; how it was run: as §2
Escherichia coli [21] = experiment: Antibacterial activity against Escherichia coli ATCC 25922 assessed as diameter of zone inhibition measured after 18 hrs by CLSI disc diffusion method; type: functional; how it was run: as §3
Burkholderia cepacia = experiment: Antibacterial activity against Burkholderia cepacia ATCC 25416 assessed as diameter of zone inhibition measured after 18 hrs by CLSI disc diffusion method; type: functional; how it was run: as §3
[22] = Dissociation constant, pKa1 of compound in 0.1 M NaOH by potentiometric analysis; type: physicochemical
Pseudomonas aeruginosa [23] = experiment: Antibacterial activity against Pseudomonas aeruginosa ATCC 27853 assessed as diameter of zone inhibition measured after 18 hrs by CLSI disc diffusion method; type: functional, organism-based; how it was run: as §3
[24] = test system: Meyerozyma guilliermondii; experiment: Antifungal activity against Candida guilliermondii IBA 155 assessed as decrease in fungal cell growth at 0.78 to 12.5 mg/L incubated for 24 hrs by CLSI broth dilution method; type: functional; details: IBA 155, 24 h; how it was run: as §5
[25] = test system: Staphylococcus epidermidis; experiment: Antibacterial activity against Staphylococcus epidermidis ATCC 12228 assessed as diameter of zone inhibition measured after 18 hrs by CLSI disc diffusion method; type: functional; how it was run: as §3

| SMILES | fold change (FC) (Proteus mirabilis [1]) | MIC (Enterococcus faecium [2]) [µg/mL] | MIC [3] [µg/mL] | diameter of the inhibition zone (DIZ) (Bacillus subtilis) [mm] | MIC (Klebsiella pneumoniae [4]) [µg/mL] | diameter of the inhibition zone (DIZ) (Candida albicans [5]) | diameter of the inhibition zone (DIZ) (Acinetobacter baumannii [6]) | fold change (FC) (Klebsiella pneumoniae [7]) | fold change (FC) (Escherichia coli [8]) | MIC (Saccharomyces cerevisiae) [µg/mL] | MIC (Pichia kudriavzevii) [µg/mL] | MIC (Enterococcus faecalis) [µg/mL] | diameter of the inhibition zone (DIZ) [9] | diameter of the inhibition zone (DIZ) [10] | fold change (FC) [11] | MIC (Candida tropicalis) [µg/mL] | MIC (Staphylococcus aureus) [µg/mL] | MIC (Candida albicans [12]) [µg/mL] | MIC (Acinetobacter baumannii [13]) [µg/mL] | DIZ (Serratia marcescens) | other results |
| --- | --- | --- | --- | --- | --- | --- | --- | --- | --- | --- | --- | --- | --- | --- | --- | --- | --- | --- | --- | --- | --- |
| C[Si]1(C)OB(O)c2ccc(C=O)c(F)c21 | 4 | 200 (≈ 893 µM) | > 400 | 22 | > 400 | inactive | inactive | 4 | 16 | > 400 | > 400 | 400 (≈ 1790 µM) | inactive | inactive | 16 | 200 (≈ 893 µM) | 25 (≈ 112 µM) | 400 (≈ 1790 µM) | > 400 | inactive | MIC (Pseudomonas aeruginosa [14]): > 400 µg/mL; diameter of the inhibition zone (DIZ) (Enterococcus faecium [15]): inactive; MIC [16]: > 400 µg/mL; diameter of the inhibition zone (DIZ) (Proteus mirabilis [17]): inactive; MIC (Candida parapsilosis [18]): 400 µg/mL (≈ 1790 µM); diameter of the inhibition zone (DIZ) (Candida parapsilosis [19]): inactive; MIC (Proteus mirabilis [20]): > 400 µg/mL; diameter of the inhibition zone (DIZ) (Escherichia coli [21]): inactive; diameter of the inhibition zone (DIZ) (Burkholderia cepacia): inactive; pKa [22]: 5.4; diameter of the inhibition zone (DIZ) (Pseudomonas aeruginosa [23]): inactive; MIC [24]: > 400 µg/mL; diameter of the inhibition zone (DIZ) [25]: 27 mm |
| C[Si]1(C)OB(O)c2c(C=O)cc(F)c(F)c21 | 2 | 400 (≈ 1650 µM) | 400 (≈ 1650 µM) | 18 | > 400 | 11 mm | inactive | 32 | 64 | 100 (≈ 413 µM) | > 400 | 400 (≈ 1650 µM) | 12 mm | inactive | 4 | 200 (≈ 826 µM) | 50 (≈ 207 µM) | 400 (≈ 1650 µM) | 400 (≈ 1650 µM) | inactive | MIC (Pseudomonas aeruginosa [14]): > 400 µg/mL; diameter of the inhibition zone (DIZ) (Enterococcus faecium [15]): inactive; MIC [16]: 400 µg/mL (≈ 1650 µM); diameter of the inhibition zone (DIZ) (Proteus mirabilis [17]): inactive; MIC (Candida parapsilosis [18]): 100 µg/mL (≈ 413 µM); diameter of the inhibition zone (DIZ) (Candida parapsilosis [19]): inactive; MIC (Proteus mirabilis [20]): > 400 µg/mL; diameter of the inhibition zone (DIZ) (Escherichia coli [21]): inactive; diameter of the inhibition zone (DIZ) (Burkholderia cepacia): inactive; pKa [22]: 5.2; diameter of the inhibition zone (DIZ) (Pseudomonas aeruginosa [23]): inactive; MIC [24]: 400 µg/mL (≈ 1650 µM); diameter of the inhibition zone (DIZ) [25]: 28 mm |
| C[Si]1(C)OB(O)c2cc(F)c(C=O)c(F)c21 | 2 | 50 (≈ 207 µM) | > 400 | 14 | > 400 | inactive | inactive | 4 | 4 | 50 (≈ 207 µM) | 25 (≈ 103 µM) | 400 (≈ 1650 µM) | inactive | inactive | 8 | 100 (≈ 413 µM) | 200 (≈ 826 µM) | > 400 | > 400 | inactive | MIC (Pseudomonas aeruginosa [14]): > 400 µg/mL; diameter of the inhibition zone (DIZ) (Enterococcus faecium [15]): inactive; MIC [16]: > 400 µg/mL; diameter of the inhibition zone (DIZ) (Proteus mirabilis [17]): inactive; MIC (Candida parapsilosis [18]): 25 µg/mL (≈ 103 µM); diameter of the inhibition zone (DIZ) (Candida parapsilosis [19]): inactive; MIC (Proteus mirabilis [20]): > 400 µg/mL; diameter of the inhibition zone (DIZ) (Escherichia coli [21]): inactive; diameter of the inhibition zone (DIZ) (Burkholderia cepacia): inactive; pKa [22]: 4.9; diameter of the inhibition zone (DIZ) (Pseudomonas aeruginosa [23]): inactive; MIC [24]: 200 µg/mL (≈ 826 µM); diameter of the inhibition zone (DIZ) [25]: 22 mm |
